29 compounds from PubChem BioAssay AID540348 (Broad Institute, 2011) can be followed below.

Activity calls are given as the source filed them.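 The calls were made as follows: active = inhibitors whose fitted half-maximal dose is at most ten times the top tested dose; inconclusive = flat curve with 30 to 70% inhibition, or a poor fit; inactive = the rest.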

Tested on in the first assay: not listed separately
The experiment in a line: suppression of TRPM1 promoter luciferase signal, dose response, MITF project, SK-MEL-5 cells, dry powder samples (AID 540348). The settings on record: SK-MEL-5 TRPM1 promoter luciferase reporter, 24 h; at 35 µM (top of the series). The procedure, abridged:
(§1)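 Test system: SK-MEL-5 TRPM1 promoter luciferase reporter line | Buffer or medium: Phenol red-free DMEM with 10% iFBS | Compound: Dry-powder compound dose series | Schedule: Cell plating one day before dosing, 24 h compound exposure at 37 °C | Detection: Steady-Glo luminescence, 5 min RT, 0.5 s/well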
With `CCN1CCCC1CNC(=O)c1ccc2c(c1)NC(=O)/C(=C\c1ccc(C)cc1)S2` (centres undefined), the activity change, negative = inhibition was -106% (inactive).

With `Cc1oc(-c2ccc(Cl)cc2)nc1CN1CCC(C(=O)NCCCN2CCCC(C)C2)CC1` (centres undefined), the activity change, negative = inhibition was -104% (inactive).

As to `Cc1[nH]c2ccccc2c1C(=O)CCl`, the activity change, negative = inhibition was -106% (inactive).

On to `CC1=NNC(=O)/C1=C\c1cn(-c2ccccc2)nc1-c1ccc(F)cc1`, for which the activity change, negative = inhibition was -106% (inactive).

For `CCN(CC)CCNC(=O)c1c(C)n(-c2ccccc2)c2cc(Br)c(OC)cc12`, the activity change, negative = inhibition was -94.1% (inactive).

For `N=c1n(CCN2CCCC2)c2ccccc2n1CC(O)c1ccc(Cl)c(Cl)c1` (centres undefined), the activity change, negative = inhibition is -109% (inactive).

For the compound `Cc1ccc(C(O)(c2ccc(C)c(C)c2)C2CN3CCC2CC3)cc1C` (centres undefined), the activity change, negative = inhibition was -51% (inactive).

On to `CC1CN(C(=O)CCC(=O)NCCCN2CCC(Cc3ccccc3)CC2)c2cc(Cl)ccc2O1` (centres undefined), for which the activity change, negative = inhibition is -105% (inactive).

The subject of a further assay is SK-MEL-5 TRPM1 promoter luciferase reporter, 24 h. Described as above.
Conditions: not given
In short, it runs like this:
as §1
For the compound `CC(C)C(CCNC1CCN(C)CC1)c1ccc(Cl)cc1` (centres undefined), the AC50 was 10.6 µM.

In the case of `COc1cc(/C=N/NC(N)=O)c(Br)cc1OCC(=O)Nc1ccccc1C`, the AC50 is 17.7 µM.

In the case of `O=C(CNc1cccc2ccccc12)N/N=C/c1ccc([N+](=O)[O-])o1`, the AC50 was 2.42 µM.

In the case of `Cc1nc2ccccc2n1/N=C/c1ccc([N+](=O)[O-])s1`, the AC50 was 2.88 µM.

With `O=C(Cn1ncc(Cl)c(Cl)c1=O)N1CCc2ccccc21`, the AC50 is 4.69 µM.

As to `CC1CCCCC1NC(=O)/C(C#N)=C/C=C/c1ccccc1[N+](=O)[O-]` (centres undefined), the AC50 is 7.3 µM.

For `O=c1c(Cl)c2oc3ccccc3nc-2c2ccccc12`, the AC50 was 6.17 µM.

In the case of `Cc1ccc(C(C)C)c(OCc2nn(CC(=O)c3ccc(Cl)cc3)c3[n+]2CCCCC3)c1`, the AC50 was 13.8 µM.

`O=C(COc1ccccc1)N/N=C/c1ccc([N+](=O)[O-])o1`: the AC50 was 2.6 µM.

For the compound `CCN1c2ccccc2NC2N=C(OC)C(c3ccccc3)C21` (centres undefined), the AC50 was 0.808 µM.

Turning to `CC1CCN(CC(CS(=O)(=O)c2ccc([N+](=O)[O-])cc2)N2CCC(C)CC2)CC1` (centres undefined), the AC50 is 5.58 µM.

Take `CC1(C)CC(NC(=O)c2ccc(Cl)c(S(=O)(=O)N(Cc3ccccc3)c3ccccc3)c2)CC(C)(C)N1`: the AC50 is 6.34 µM.

Turning to `C=CCNC1=C(Cl)C(=O)c2ccccc2C1=O`, the AC50 is 0.905 µM.

As for `COc1ccc(S(=O)(=O)N(C(C)=O)c2ccc(OC(C)=O)c3ccccc23)cc1[N+](=O)[O-]`, the AC50 is 2.87 µM.

As for `O=C(Nc1ccc(N2CCN(C(=O)c3ccccc3)CC2)cc1)c1ccc([N+](=O)[O-])o1`, the AC50 is 9.85 µM.

`CN(C)CCCNC(=O)/C(=C\c1ccc(-c2ccc(Br)cc2)o1)NC(=O)c1ccccc1`: the AC50 was 12.2 µM.

`O=C(Nc1ccc(-c2nc3ncccc3o2)cc1)c1ccc([N+](=O)[O-])o1`: the AC50 was 8.55 µM.

As to `Cc1cc(C(C)(C)C)cc(C)c1Cn1c2[n+](c3ccc(C(F)(F)F)cc31)CCCCC2`, the AC50 is 9.42 µM.

On to `Cc1ccc(C(=O)N/N=C/c2ccc([N+](=O)[O-])s2)cc1`, for which the AC50 was 5.75 µM.

Turning to `COc1cc2c(cc1OC)C(c1ccccc1)N(C(=O)CCl)CC2` (centres undefined), the AC50 was 5.19 µM.

Turning to `CCN1CCN(C2=C(NS(=O)(=O)c3ccc(Br)cc3)C(=O)c3ccccc3C2=O)CC1`, the AC50 is 2.09 µM.
